For one data set, the system named is Yellow fever virus. The data set is described as follows: Antiviral activity against Yellow fever virus 17D infected in BHK cells assessed as protection against virus-induced cytopathogenicity after 3 to 4 days by MTT assay. In kind it is functional, cell-based.
In a further data set the test system is Coxsackievirus B5. In words: Antiviral activity against Human coxsackievirus B5 ATCC VR-29 infected in African green monkey Vero 76 cells assessed as reduction of virus-plaque formation after 3 days by crystal violet staining. In kind it is functional, organism-based. To be noted: Enterovirus B, ATCC VR-29, Vero, 72 h. In short, it runs like this: (§1)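 Plaque reduction: Vero-76 at 2x10^5 cells/well grown to confluent monolayers, infected 2 h at 50–100 PFU/well; after removing unadsorbed virus, overlay of D-MEM, 1% inactivated FBS, 0.75% methylcellulose with or without serial compound dilutions; 3 days at 37°C, fixed and stained with crystal violet in 50% ethanol, plaques counted; EC50 by linear regression.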

In data set [1] the test system is Pseudomonas aeruginosa. The data set is described as follows: Antimicrobial activity against Pseudomonas aeruginosa ATCC 15442 after 18 hrs by twofold serial microdilution method. The data set is classed as functional, organism-based. Background: In broth dilution the organism is exposed to a series of concentrations in liquid medium.
For data set [2], the system named is Candida albicans. In words: Antimicrobial activity against Candida albicans ATCC 90028 after 24 hrs by twofold serial microdilution method. In kind it is functional, organism-based.
Data set [3] has as its system Escherichia coli. The data set is described as follows: Antimicrobial activity against Escherichia coli ATCC 10538 after 18 hrs by twofold serial microdilution method. The data set is classed as functional, organism-based.
A short description of data set [4]: Cytotoxicity against bovine MDBK cells assessed as cell viability after 48 to 96 hrs by MTT assay. The data set is classed as cell-based, Bos taurus. Conditions: cattle. A general note: Formazan colour is commonly taken as a measure of viable cells.
In data set [5] the test system is Bordetella bronchiseptica. In words: Antimicrobial activity against Bordetella bronchiseptica ATCC 4617 after 18 hrs by twofold serial microdilution method. The data set is classed as functional, organism-based.
Data set [6] concerns Pseudomonas aeruginosa. The data set is described as follows: Antimicrobial activity against Pseudomonas aeruginosa NCTC 6749 after 18 hrs by twofold serial microdilution method. In kind it is functional, organism-based.
The subject of data set [7] is Pseudomonas aeruginosa. The data set is described as follows: Antimicrobial activity against Pseudomonas aeruginosa ATCC 27863 after 18 hrs by twofold serial microdilution method. In kind it is functional, organism-based.
The test system of data set [8] is Human immunodeficiency virus 1. In words: Antiviral activity against HIV1 3B infected in human MT4 cells assessed as protection against virus-induced cytopathogenicity by MTT assay. Conditions: Human immunodeficiency virus 1, 3B. The data set is classed as functional, organism-based. For orientation: Cytopathic effects are the visible damage that an infection or toxin causes in cultured cells.

A further data set deals with Human alphaherpesvirus 1. In words: Antiviral activity against Human herpesvirus 1 KOS ATCC VR-1493 infected in African green monkey Vero 76 cells assessed as reduction of virus-plaque formation after 3 days by crystal violet staining. To be noted: Human alphaherpesvirus 1, KOS ATCC VR1493, Vero, 72 h. In kind it is functional, organism-based. In short, it runs like this:
as §1

In data set [9] the test system is Escherichia coli. In words: Antimicrobial activity against Escherichia coli NCTC 8196 after 18 hrs by twofold serial microdilution method. The data set is classed as functional, organism-based.
Another data set has as its system Poliovirus 1. The data set is described as follows: Antiviral activity against Poliovirus type 1 ATCC VR-1562 infected in African green monkey Vero 76 cells assessed as reduction of virus-plaque formation after 2 days by crystal violet staining. The data set is classed as functional, organism-based. To be noted: Enterovirus C, ATCC VR-1562, Vero, 48 h.
Data set [10] is described as follows: Cytotoxicity against human MT4 cells. The data set is classed as cell-based.
Data set [11] can be described thus: Cytotoxicity against BHK cells assessed as cell viability after 48 to 96 hrs by MTT assay. The data set is classed as cell-based, Mesocricetus auratus. To be noted: hamster.
Data set [12] has as its system Escherichia coli. The data set is described as follows: Antimicrobial activity against Escherichia coli ATCC 25922 after 18 hrs by twofold serial microdilution method. In kind it is functional, organism-based.
Data set [13] relates to Mycobacterium tuberculosis. The data set is described as follows: Antimycobacterial activity against drug-sensitive Mycobacterium tuberculosis Spec. 192. In kind it is functional. In a few lines: (§2)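 Classical test-tube successive-dilution method in Youmans' modification of Proskauer and Beck liquid medium with 10% bovine serum. Inoculum came from 14-day cultures. DMSO stock was 10 mg/mL, diluted geometrically in medium. Tubes were incubated at 37 °C. Concentrations tested were 3.1, 6.2, 12.5, 25, 50 and 100 µg/ml. MIC is the minimum concentration inhibiting growth relative to compound-free tubes.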

Data set [14] deals with Candida albicans. In words: Antimicrobial activity against Candida albicans ATCC 10231 after 24 hrs by twofold serial microdilution method. The data set is classed as functional, organism-based.
Data set [15] has as its system Mycobacterium tuberculosis. In words: Antimycobacterial activity against Mycobacterium tuberculosis H37Rv ATCC 25618. The data set is classed as functional. In short, it runs like this:
as §2

A short description of data set [16]: Cytotoxicity against African green monkey Vero 76 cells assessed as cell viability after 48 to 96 hrs by crystal violet staining. In kind it is cell-based. Conditions: chlorocebus sabaeus.
The test system of the next data set is Vaccinia virus. The data set is described as follows: Antiviral activity against Human Vaccinia virus ATCC VR-1549 infected in African green monkey Vero 76 cells assessed as reduction of virus-plaque formation after 3 days by crystal violet staining. In kind it is functional, organism-based. To be noted: Orthopoxvirus vaccinia, ATCC VR-1549, Vero, 72 h.
In the next data set the test system is Candida parapsilosis. The data set is described as follows: Antimicrobial activity against Candida parapsilosis ATCC 22019 after 24 hrs by twofold serial microdilution method. The data set is classed as functional, organism-based.
A short description of data set [17]: Antiviral activity against Bovine viral diarrhea virus 1-NADL ATCC VR-534 infected in MDBK cells assessed as protection against virus-induced cytopathogenicity after 3 to 4 days by MTT assay. The data set is classed as functional, cell-based. To be noted: Bovine viral diarrhea virus isolates and strains, ATCC VR-534, MDBK. In short, it runs like this:
(§3)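 Cells seeded in 96-well plates (BHK 5x10^4, MDBK 3x10^4 cells/well), grown overnight to confluence, infected at m.o.i. 0.01 (BHK for Reo-1, MDBK for BVDV); serial compound dilutions in maintenance medium with 0.5% inactivated FBS added after 1 h; viability by MTT after 3–4 days at 37°C; EC50 for 50% protection by linear regression.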

Data set [18] has as its system Mammalian orthoreovirus 1. In words: Antiviral activity against Reovirus type-1 ATCC VR-214 infected in BHK cells assessed as protection against virus-induced cytopathogenicity after 3 to 4 days by MTT assay. Conditions: Mammalian orthoreovirus 1, ATCC VR-214, BHK. In kind it is functional, cell-based. In a few lines:
as §3

Data set [19] relates to Vesicular stomatitis virus. In words: Antiviral activity against Vesicular stomatitis virus ATCC VR 1540 infected in African green monkey Vero 76 cells assessed as reduction of virus-plaque formation after 2 days by crystal violet staining. In kind it is functional, organism-based. Conditions: ATCC VR 1540, Vero, 48 h.
For another data set, the system named is CCRF-SB. The data set is described as follows: Cytotoxicity against human CCRF-SB cells after 96 hrs by MTT assay. The data set is classed as functional. In a few lines: (§4)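 Leukaemia/lymphoma lines seeded at 1×10^5 cells/ml in RPMI-1640 with 10% FCS and penicillin/streptomycin; incubated with serial dilutions at 37°C, 5% CO2; viability by MTT after 96 h; value is concentration reducing proliferation by 50%, with untreated controls undergoing at least three rounds of multiplication.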

The next data set has as its system CCRF-CEM. In words: Cytotoxicity against human CCRF-CEM cells after 96 hrs by MTT assay. The data set is classed as functional. In a few lines:
as §4

Another data set relates to WIL2-NS. In words: Cytotoxicity against human WIL2-NS cells after 96 hrs by MTT assay. In kind it is functional. In short, it runs like this:
as §4

In brackets after ≈: the same amount, converted by molar mass. Activity calls are given as the source filed them. The calls are words filed in the database; no cut-off is given here. Where only a bound is given, the exact number is not on record here.

The values below come from ChEMBL document CHEMBL3616436, “Synthesis, cytotoxicity and antimicrobial activity of thiourea derivatives incorporating 3-(trifluoromethyl)phenyl moiety” (Eur J Med Chem, 2015).

Take `CCCCc1ccc(NC(=S)Nc2cccc(C(F)(F)F)c2)c(C)c1`: the EC50 (usually the concentration giving half of the maximal effect) with Yellow fever virus is > 9 µM; in the data set on Coxsackievirus B5 it was > 18 µM; in data set [8] it was > 43 µM; with Human alphaherpesvirus 1, > 18 µM; with Poliovirus 1, > 18 µM; in the data set with Vaccinia virus it was > 18 µM. For the same compound, the values for the EC50 in data set [17], in data set [18] and in [19] were > 10 µM, > 9 µM and > 18 µM, respectively. Also, the result (in the data set with Pseudomonas aeruginosa [1]; in the data set with Candida albicans [2]; in the data set on Escherichia coli [3]; in [5]; in the data set on Pseudomonas aeruginosa [6]; with Pseudomonas aeruginosa [7]) was inactive. The outcome in the data set with Escherichia coli [9], in the data set on Escherichia coli [12], in the data set with Candida albicans [14] and with Candida parapsilosis was inactive. The CC50 (commonly the concentration giving 50% cytotoxicity) in data set [4] amounted to 10 µM; in data set [10] it was 43 µM; in data set [11], 9 µM; in data set [16], 18 µM. For the same compound, the MIC (commonly the lowest concentration found to suppress growth) amounted to 100 µg/mL (≈ 273 µM) in data set [13] and 50 µg/mL (≈ 136 µM) in [15].

Take `COc1cccc2c1C(=O)c1c(O)c3c(c(O)c1C2=O)C[C@@](O)(C(=O)CO)C[C@@H]3O[C@H]1C[C@H](N)[C@H](O)[C@H](C)O1` [DOXORUBICIN]: the CC50 with CCRF-SB was found to be 0.03 µM; in the data set with CCRF-CEM, 0.02 µM; with WIL2-NS, 0.02 µM.

As for `Cc1ccc(NC(=S)Nc2cccc(C(F)(F)F)c2)cc1Cl`, the EC50 in the data set with Yellow fever virus is > 10 µM; in the data set with Coxsackievirus B5, > 20 µM; in data set [8] it was > 20 µM; in the data set on Human alphaherpesvirus 1, > 20 µM; in the data set with Poliovirus 1, > 20 µM; in the data set on Vaccinia virus, > 20 µM. The values for the EC50 in data set [17], in [18] and in data set [19] were > 10 µM, > 10 µM and > 20 µM, respectively. Besides, the outcome (in the data set with Pseudomonas aeruginosa [1]; in the data set on Candida albicans [2]; with Escherichia coli [3]; in data set [5]; in the data set with Pseudomonas aeruginosa [6]; with Pseudomonas aeruginosa [7]) was inactive. Besides, the result in the data set with Escherichia coli [9], in the data set with Escherichia coli [12], with Candida albicans [14] and with Candida parapsilosis was inactive. Further, the CC50 in [4] was 10 µM; in data set [10], 20 µM; in data set [11], 10 µM; in data set [16] it was 20 µM. Moreover, the MIC in data set [13] and in data set [15] was > 100 µg/mL each time.

As to `FC(F)(F)c1cccc(NC(=S)NC2CCCCC2)c1`, the EC50 in the data set on Yellow fever virus is > 14 µM; in the data set with Coxsackievirus B5 it was > 60 µM; in data set [8] it was > 45 µM; in the data set with Human alphaherpesvirus 1, > 60 µM; in the data set on Poliovirus 1, > 60 µM; in the data set with Vaccinia virus, > 60 µM. For the same compound, the results for the EC50 in data set [17], in data set [18] and in data set [19] were > 48 µM, > 14 µM and > 60 µM, respectively. Further, the result (with Pseudomonas aeruginosa [1]; in the data set with Candida albicans [2]; in the data set with Escherichia coli [3]; in data set [5]; in the data set with Pseudomonas aeruginosa [6]; in the data set with Pseudomonas aeruginosa [7]) was inactive. Moreover, the outcome in the data set on Escherichia coli [9], in the data set on Escherichia coli [12], in the data set with Candida albicans [14] and with Candida parapsilosis was inactive. The CC50 was 48 µM in [4], 45 µM in data set [10], 14 µM in data set [11] and 60 µM in [16]. Also, the MIC in data set [13] and in data set [15] was > 100 µg/mL each time.
